In ChEMBL document CHEMBL3217467, “A structure-activity relationship study on multi-heterocyclic molecules: two linked thiazoles are required for cytotoxic activity” (Medchemcomm, 2013) one finds IC50, inhibition of growth and Activity data, which are given here for six compounds.

Assay [1] has as its system HCT-116. The assay can be described thus: Cytotoxicity against human HCT116 cells assessed as growth inhibition after 72 hrs by CCK8 assay. In kind it is functional, cell-based. The settings on record: HCT-116, 72 h. In outline: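 HCT-116 cells seeded at 3000/well in DMEM with 10% FBS and left 24 h to adhere at 37°C in CO2. They were then exposed for 72 h to 1, 2, 5, 10, 20, 30 and 40 μM, with 1% DMSO and media-only controls. Readout was CCK-8 reduction, 1 h, absorbance at 450 nm. IC50 was taken from log concentration versus % survival curves; three experiments, quadruplicate points.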

The subject of assay [2] is HCT-116. The assay can be described thus: Cytotoxicity against human HCT116 cells assessed as growth inhibition at 40 uM after 72 hrs by CCK8 assay. The settings on record: HCT-116, 72 h, read-out: GI. It counts as functional. Summed up: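 HCT-116 cells seeded at 3000/well in DMEM with 10% FBS and allowed 24 h at 37°C in CO2. They were then treated 72 h at a single 40 uM concentration, with media-only and 1% DMSO controls. Fresh serum-free medium plus CCK-8 was added for 1 h at 37°C, and absorbance read at 450 nm as % cell survival.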

Assay [3] deals with HCT-116. In words: Induction of apoptosis in human HCT116 cells assessed as plasma membrane budding at 10 uM after 24 hrs by Hoechst 33342 staining based microscopic analysis. In kind it is functional, cell-based. Summed up:
(§1)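 HCT 116 cells were plated at 20,000 per dish 24 h before treatment, then given 10 μM compound or 1% (v/v) DMSO control for 24 h. They were fixed in 1.5% glutaraldehyde in PBS for 1 h, washed with PBS, stained with 5 μg/ml Hoechst 33342 and imaged by confocal microscopy.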

Assay [4] concerns HCT-116. The assay can be described thus: Induction of apoptosis in human HCT116 cells assessed as intact plasma membranes at 10 uM after 24 hrs by Hoechst 33342 staining based microscopic analysis. In kind it is functional, cell-based. In outline:
as §1

Assay [5] has as its system HCT-116. In words: Induction of apoptosis in human HCT116 cells assessed as chromatin condensation at 10 uM after 24 hrs by Hoechst 33342 staining based microscopic analysis. It counts as functional, cell-based. Summed up:
as §1

Assay [6] deals with HCT-116. In words: Induction of apoptosis in human HCT116 cells assessed as nuclear condensation at 10 uM after 24 hrs by Hoechst 33342 staining based microscopic analysis. It counts as functional. In outline:
as §1

Assay [7] deals with HCT-116. The assay can be described thus: Induction of apoptosis in human HCT116 cells assessed as cell shrinkage and nuclear condensation at 10 uM after 24 hrs by Hoechst 33342 staining based microscopic analysis. In kind it is functional. In outline: as §1

The source made the active and inactive calls. The rule behind the calls is not given here.

Turning to `COC(=O)c1nc(-c2csc(-c3csc(-c4csc(-c5csc([C@@H](NC(=O)OC(C)(C)C)[C@@H](C)OC(C)(C)C)n5)n4)n3)n2)oc1-c1ccccc1`, the IC50 in the assay with HCT-116 [1] stood at 18.7 µM. The inhibition of growth at 40 µM in the assay on HCT-116 [2] was over 50%.

Consider `CCOC(=O)c1csc(-c2coc(-c3coc([C@@H](NC(=O)OC(C)(C)C)[C@@H](C)OC(C)(C)C)n3)n2)n1`, for which the result with HCT-116 [3] was inactive. The result with HCT-116 [4] and in the assay on HCT-116 [5] was Active. Also, in the assay on HCT-116 [6], the Activity stood at 12%.

For `CCOC(=O)c1csc(-c2csc(-c3csc([C@@H](NC(=O)OC(C)(C)C)[C@@H](C)OC(C)(C)C)n3)n2)n1`, in the assay with HCT-116 [3], the outcome was inactive. Moreover, the outcome with HCT-116 [4] and in the assay with HCT-116 [5] was Active. Besides, the Activity in the assay on HCT-116 [7] is on record as 30%. The concentration for half-maximal inhibition (IC50) in the assay with HCT-116 [1] worked out at 26.5 µM. In addition, in the assay on HCT-116 [2], the inhibition of growth at 40 µM is over 50%.

As to `COC(=O)c1nc(-c2csc(-c3csc(-c4coc(-c5coc([C@@H](NC(=O)OC(C)(C)C)[C@@H](C)OC(C)(C)C)n5)n4)n3)n2)oc1-c1ccccc1`, the IC50 in the assay on HCT-116 [1] came out at 18.2 µM. Moreover, the inhibition of growth at 40 µM in the assay with HCT-116 [2] is over 50%.

For `COC(=O)c1coc(-c2coc([C@@H](NC(=O)OC(C)(C)C)[C@@H](C)OC(C)(C)C)n2)n1`, the IC50 in the assay on HCT-116 [1] is over 100 µM.

Turning to `CCOC(=O)c1csc(-c2csc([C@@H](NC(=O)OC(C)(C)C)[C@@H](C)OC(C)(C)C)n2)n1`, in the assay with HCT-116 [1], the IC50 came out at 19.4 µM. For the same compound, the inhibition of growth at 40 µM in the assay on HCT-116 [2] was over 50%.
